In ChEMBL document CHEMBL1125838, “Conformational restriction of the phenylalanine residue in a cyclic opioid peptide analogue: effects on receptor selectivity and stereospecificity” (J Med Chem, 1991):

Assays:
[1] = target: Delta-type opioid receptor (Rattus norvegicus, UniProt P33533); experiment: Displacement of [3H]DSLET from rat brain membrane opioid receptor delta
In short: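 Rat brain membranes incubated with 0.78 nM [3H]DSLET at 0 °C for 2 h. IC50 taken from log dose-displacement curves.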

[2] = species on record: Cavia porcellus; experiment: Relative potency towards guinea pig ileum relative to [Leu5]-enkephalin; format: functional
In short: (§1)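 The [Leu5]enkephalin standard's log dose-response curve was run on each individual ileum or vas deferens preparation. Test IC50 values for inhibition of electrically evoked contractions were normalized to it, giving potency relative to [Leu5]enkephalin.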

[3] = target: Mu-type opioid receptor (Rattus norvegicus, UniProt P33535); experiment: Displacement of [3H]DAGO from rat brain membrane opioid receptor mu
[4] = species on record: Mus musculus; experiment: Relative potency towards mouse vas deferens relative to [Leu5]-enkephalin; format: functional; in short: as §1
[5] = species on record: Cavia porcellus; experiment: Compound was tested in vitro for inhibition of electrically evoked contractions of the guinea pig ileum; format: functional
In short: (§2)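 Electrically stimulated guinea pig ileum or mouse vas deferens preparations; inhibition of evoked contractions measured. Each preparation also gave a log dose-response curve for the [Leu5]enkephalin standard, and test IC50 values were normalized against it. Naloxone Ki came from the ratio of IC50 values with and without a fixed naloxone concentration.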

[6] = species on record: Mus musculus; experiment: Compound was tested in vitro for inhibition of electrically evoked contractions of the mouse vas deferens; format: functional; in short: as §2

Chain of Delta-type opioid receptor (P33533 whole entry): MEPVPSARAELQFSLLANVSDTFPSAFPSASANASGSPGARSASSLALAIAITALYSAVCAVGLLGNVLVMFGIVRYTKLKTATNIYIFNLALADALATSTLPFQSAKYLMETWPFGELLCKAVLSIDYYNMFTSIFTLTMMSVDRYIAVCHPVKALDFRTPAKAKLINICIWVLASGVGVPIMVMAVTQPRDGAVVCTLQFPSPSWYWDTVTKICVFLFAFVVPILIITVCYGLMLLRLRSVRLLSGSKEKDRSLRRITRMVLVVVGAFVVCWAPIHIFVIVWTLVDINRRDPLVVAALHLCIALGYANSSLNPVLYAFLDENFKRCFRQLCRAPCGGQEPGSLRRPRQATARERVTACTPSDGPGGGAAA
Chain of Mu-type opioid receptor (P33535 whole entry): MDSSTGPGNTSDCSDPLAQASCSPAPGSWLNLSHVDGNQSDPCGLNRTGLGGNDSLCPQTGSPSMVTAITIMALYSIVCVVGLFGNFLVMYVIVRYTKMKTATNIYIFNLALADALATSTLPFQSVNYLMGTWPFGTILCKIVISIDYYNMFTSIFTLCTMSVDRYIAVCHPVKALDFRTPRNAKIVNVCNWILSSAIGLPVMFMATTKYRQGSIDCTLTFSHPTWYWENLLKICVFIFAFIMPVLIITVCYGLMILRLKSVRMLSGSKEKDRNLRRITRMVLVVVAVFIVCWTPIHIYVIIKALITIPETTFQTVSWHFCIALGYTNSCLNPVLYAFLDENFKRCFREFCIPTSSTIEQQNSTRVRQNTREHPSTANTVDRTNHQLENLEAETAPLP

Row | SMILES | Ki [1] [nM] | Relative potency [2] | Ki [3] [nM] | Relative potency [4] | IC50 [5] [nM] | IC50 [6] [nM] | Relative potency [6] [nM]
1 | CN1C(=O)[C@H](NC(=O)[C@@H](N)Cc2ccc(O)cc2)CCCNC(=O)CC[C@@H](C(N)=O)NC(=O)[C@@H]1Cc1ccccc1 | 12800 | 0.348 | 1000 | 0.00551 | 707 | 2070 | 
2 | NC(=O)[C@@H]1CCC(=O)NCCC[C@@H](NC(=O)[C@@H](N)Cc2ccc(O)cc2)C(=O)N[C@H](CCc2ccccc2)C(=O)N1 | 2600 | 0.338 | 258 | 0.00274 | 728 | 4160 | 
3 | NC(=O)[C@@H]1CCC(=O)NCCC[C@@H](NC(=O)[C@@H](N)Cc2ccc(O)cc2)C(=O)N[C@H](Cc2ccccc2)C(=O)N1 | 14000 | 0.28 |  | 0.00295 |  |  | 3860
4 | NC(=O)[C@@H]1CCC(=O)NCCC[C@@H](NC(=O)[C@@H](N)Cc2ccc(O)cc2)C(=O)NC2(Cc3ccccc3C2)C(=O)N1 [listing 1 of 2 here] | 209 |  | 4.21 |  | 7.21 | 36.5 | 
5 | NC(=O)[C@@H]1CCC(=O)NCCC[C@@H](NC(=O)[C@@H](N)Cc2ccc(O)cc2)C(=O)NC2(Cc3ccccc3C2)C(=O)N1 [listing 2 of 2 here] |  | 34.1 |  | 0.312 |  |  | 
6 | NC(=O)[C@@H]1CCC(=O)NCCC[C@@H](NC(=O)[C@@H](N)Cc2ccc(O)cc2)C(=O)N[C@@H](Cc2ccccc2)C(=O)N1 | 3.21 | 210 | 0.981 | 10.3 | 1.17 | 1.11 | 
7 | NC(=O)[C@@H]1CCC(=O)NCCC[C@@H](NC(=O)[C@@H](N)Cc2ccc(O)cc2)C(=O)N2Cc3ccccc3C[C@H]2C(=O)N1 | 50100 | 0.0803 | 2410 | 0.00156 | 3060 | 7310 | 
8 | NC(=O)[C@@H]1CCC(=O)NCCC[C@@H](NC(=O)[C@@H](N)Cc2ccc(O)cc2)C(=O)N[C@@H](Cc2ccc3ccccc3c2)C(=O)N1 | 50.7 | 60.5 | 2.56 | 1.05 | 4.07 | 10.9 | 
9 | NC(=O)[C@@H]1CCC(=O)NCCC[C@@H](NC(=O)[C@@H](N)Cc2ccc(O)cc2)C(=O)N[C@@H](CCc2ccccc2)C(=O)N1 | 15.4 | 42.3 |  | 0.332 | 5.82 | 34.3 | 
10 | Cc1ccccc1C[C@@H]1NC(=O)[C@H](NC(=O)[C@@H](N)Cc2ccc(O)cc2)CCCNC(=O)CC[C@@H](C(N)=O)NC1=O | 9.22 | 453 | 1.92 | 10.3 | 0.543 | 1.11 | 
11 | C[C@]1(Cc2ccccc2)NC(=O)[C@H](NC(=O)[C@@H](N)Cc2ccc(O)cc2)CCCNC(=O)CC[C@@H](C(N)=O)NC1=O | 54.6 | 74.3 | 7.17 | 2.07 | 3.31 | 5.51 | 
12 | NC(=O)[C@@H]1CCC(=O)NCCC[C@@H](NC(=O)[C@@H](N)Cc2ccc(O)cc2)C(=O)N[C@]2(CCc3ccccc3C2)C(=O)N1 (single isomer, unassigned) | 1570 | 7.78 | 8.26 | 0.0449 | 31.6 | 254 | 
13 | NC(=O)[C@@H]1CCC(=O)NCCC[C@@H](NC(=O)[C@@H](N)Cc2ccc(O)cc2)C(=O)N[C@@]2(CCc3ccccc3C2)C(=O)N1 (single isomer, unassigned) | 3510 | 0.863 | 26.3 | 0.00371 | 285 | 3070 | 
